Source: ChEMBL document CHEMBL1127562, “N-substituted spirosuccinimide, spiropyridazine, spiroazetidine, and acetic acid aldose reductase inhibitors derived from isoquinoline-1,3-diones. 2” (J Med Chem, 1994)
The source made the active and inactive calls. No cut-off for these calls is given here.

Key:
Rattus norvegicus [1] = assay: Tested for in vivo inhibition of galactitol accumulation in the sciatic nerve of galactose-fed rats at the dose of 24.4 (mg/kg/day); assay type: functional
Outline: (§1)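 Rats were given a 20% galactose diet for 4 days, with the test compound administered in the diet. Sciatic nerve galactitol accumulation was measured, and activity is given as % inhibition at the stated daily dose (mg/kg/day). Values are mean ± SEM, n = 6 animals; p < 0.01 unless indicated. NS means no significant inhibition of polyol accumulation.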

[2] = biological target: Aldo-keto reductase family 1 member B1 (Bos taurus) (UniProt P16116); assay: Inhibition of aldose reductase activity in partially purified bovine lens preparation at 10e-5 M
Outline: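 Partially purified bovine lens aldose reductase. Reduction of DL-glyceraldehyde substrate followed spectrophotometrically. Activity expressed as average inhibition at the tested concentrations, 1×10^-5, 1×10^-6, 1×10^-7 and 4×10^-6 M as printed; IC50 in M where given.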

Rattus norvegicus [3] = assay: Tested for in vivo inhibition of galactitol accumulation in the lens of galactose-fed rats at the dose of 24.4 (mg/kg/day); NS=Not significant; assay type: functional, organism-based; settings: Lens of camera-type eye
Rattus norvegicus [4] = assay: Tested for in vivo inhibition of galactitol accumulation in the sciatic nerve of galactose-fed rats at the dose of 93.6 (mg/kg/day); assay type: functional
Outline: (§2)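 Rats fed a 20% galactose diet for 4 days, with test compound given in the diet at the stated daily dose (mg/kg/day). Read-out is inhibition of galactitol (polyol) accumulation in sciatic nerve. Values are % inhibition, mean ± SEM of six animals; p < 0.01 unless marked (some p < 0.05). NS = no significant inhibition of polyol accumulation. Tolrestat was the reference standard.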

Rattus norvegicus [5] = assay: Tested for in vivo inhibition of galactitol accumulation in the lens of galactose-fed rats at the dose of 93.6 (mg/kg/day); NS=Not significant; assay type: functional, organism-based; settings: Lens of camera-type eye
Outline: (§3)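 Galactosemic rats were fed 20% galactose for 4 days, with the compound mixed into the diet. […] galactitol accumulation was measured, and activity is given as % inhibition at the stated daily dose (mg/kg/day). Values are mean ± SEM of six animals; p < 0.01 unless indicated. NS means no significant inhibition of polyol accumulation.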

Rattus norvegicus [6] = assay: Tested for in vivo inhibition of galactitol accumulation in the lens of galactose-fed rats at the dose of 49.3 (mg/kg/day); NS=Not significant; assay type: functional, organism-based; settings: Lens of camera-type eye
Rattus norvegicus [7] = assay: Tested for in vivo inhibition of galactitol accumulation in the sciatic nerve of galactose-fed rats at the dose of 49.3 (mg/kg/day); assay type: functional; outline: as §2
Rattus norvegicus [8] = assay: Tested for in vivo inhibition of galactitol accumulation in the sciatic nerve of galactose-fed rats at the dose of 1.1 (mg/kg/day); assay type: functional; outline: as §1
Rattus norvegicus [9] = assay: Tested for in vivo inhibition of galactitol accumulation in the lens of galactose-fed rats at the dose of 1.1 (mg/kg/day); NS=Not significant; assay type: functional, organism-based; settings: Lens of camera-type eye
Rattus norvegicus [10] = assay: Tested for in vivo inhibition of galactitol accumulation in the lens of galactose-fed rats at the dose of 27.1 (mg/kg/day); assay type: functional, Lens of camera-type eye
Rattus norvegicus [11] = assay: Tested for in vivo inhibition of galactitol accumulation in the sciatic nerve of galactose-fed rats at the dose of 27.1 (mg/kg/day); assay type: functional; outline: as §1
Rattus norvegicus [12] = assay: Tested for in vivo inhibition of galactitol accumulation in the sciatic nerve of galactose-fed rats at the dose of 48.8 (mg/kg/day); assay type: functional; outline: as §2
Rattus norvegicus [13] = assay: Tested for in vivo inhibition of galactitol accumulation in the sciatic nerve of galactose-fed rats at the dose of 96.6 (mg/kg/day); assay type: functional; outline: as §2
Rattus norvegicus [14] = assay: Tested for in vivo inhibition of galactitol accumulation in the lens of galactose-fed rats at the dose of 48.8 (mg/kg/day); NS=Not significant; assay type: functional, organism-based; settings: Lens of camera-type eye
Rattus norvegicus [15] = assay: Tested for in vivo inhibition of galactitol accumulation in the lens of galactose-fed rats at the dose of 96.6 (mg/kg/day); NS=Not significant; assay type: functional, organism-based; settings: Lens of camera-type eye; outline: as §3
Rattus norvegicus [16] = assay: Tested for in vivo inhibition of galactitol accumulation in the sciatic nerve of galactose-fed rats at the dose of 10.8 (mg/kg/day); assay type: functional; outline: as §1
Rattus norvegicus [17] = assay: Tested for in vivo inhibition of galactitol accumulation in the lens of galactose-fed rats at the dose of 10.8 (mg/kg/day); assay type: functional, Lens of camera-type eye
Rattus norvegicus [18] = assay: Tested for in vivo inhibition of galactitol accumulation in the lens of galactose-fed rats at the dose of 0.9 (mg/kg/day); NS=Not significant; assay type: functional, organism-based; settings: Lens of camera-type eye
Rattus norvegicus [19] = assay: Tested for in vivo inhibition of galactitol accumulation in the sciatic nerve of galactose-fed rats at the dose of 85 (mg/kg/day); assay type: functional; outline: as §2
Rattus norvegicus [20] = assay: Tested for in vivo inhibition of galactitol accumulation in the lens of galactose-fed rats at the dose of 26.8 (mg/kg/day); NS=Not significant; assay type: functional, organism-based; settings: Lens of camera-type eye
Rattus norvegicus [21] = assay: Tested for in vivo inhibition of galactitol accumulation in the lens of galactose-fed rats at the dose of 85 (mg/kg/day); assay type: functional, Lens of camera-type eye; outline: as §3
Rattus norvegicus [22] = assay: Tested for in vivo inhibition of galactitol accumulation in the sciatic nerve of galactose-fed rats at the dose of 26.8 (mg/kg/day); assay type: functional; outline: as §1
Rattus norvegicus [23] = assay: Tested for in vivo inhibition of galactitol accumulation in the sciatic nerve of galactose-fed rats at the dose of 9.8 (mg/kg/day); assay type: functional; outline: as §2
Rattus norvegicus [24] = assay: Tested for in vivo inhibition of galactitol accumulation in the sciatic nerve of galactose-fed rats at the dose of 57.2 (mg/kg/day); assay type: functional; outline: as §2
Rattus norvegicus [25] = assay: Tested for in vivo inhibition of galactitol accumulation in the lens of galactose-fed rats at the dose of 57.2 (mg/kg/day); assay type: functional, Lens of camera-type eye; outline: as §3
Rattus norvegicus [26] = assay: Tested for in vivo inhibition of galactitol accumulation in the lens of galactose-fed rats at the dose of 24.5 (mg/kg/day); NS=Not significant; assay type: functional, organism-based; settings: Lens of camera-type eye
Rattus norvegicus [27] = assay: Tested for in vivo inhibition of galactitol accumulation in the sciatic nerve of galactose-fed rats at the dose of 24.5 (mg/kg/day); assay type: functional; outline: as §1
Rattus norvegicus [28] = assay: Tested for in vivo inhibition of galactitol accumulation in the sciatic nerve of galactose-fed rats at the dose of 50.9 (mg/kg/day); assay type: functional; outline: as §2
Rattus norvegicus [29] = assay: Tested for in vivo inhibition of galactitol accumulation in the lens of galactose-fed rats at the dose of 50.9 (mg/kg/day); assay type: functional, Lens of camera-type eye
Rattus norvegicus [30] = assay: Tested for in vivo inhibition of galactitol accumulation in the sciatic nerve of galactose-fed rats at the dose of 0.9 (mg/kg/day); assay type: functional; outline: as §1
Rattus norvegicus [31] = assay: Tested for in vivo inhibition of galactitol accumulation in the sciatic nerve of galactose-fed rats at the dose of 0.5 (mg/kg/day); assay type: functional; outline: as §1
Rattus norvegicus [32] = assay: Tested for in vivo inhibition of galactitol accumulation in the sciatic nerve of galactose-fed rats at the dose of 1.0 (mg/kg/day); assay type: functional; outline: as §1
Rattus norvegicus [33] = assay: Tested for in vivo inhibition of galactitol accumulation in the sciatic nerve of galactose-fed rats at the dose of 56.1 (mg/kg/day); assay type: functional; outline: as §2
Rattus norvegicus [34] = assay: Tested for in vivo inhibition of galactitol accumulation in the lens of galactose-fed rats at the dose of 56.1 (mg/kg/day); assay type: functional, Lens of camera-type eye; outline: as §3
Rattus norvegicus [35] = assay: Tested for in vivo inhibition of galactitol accumulation in the lens of galactose-fed rats at the dose of 47 (mg/kg/day); NS=Not significant; assay type: functional, organism-based; settings: Lens of camera-type eye
Rattus norvegicus [36] = assay: Tested for in vivo inhibition of galactitol accumulation in the sciatic nerve of galactose-fed rats at the dose of 47 (mg/kg/day); assay type: functional; outline: as §1
Rattus norvegicus [37] = assay: Tested for in vivo inhibition of galactitol accumulation in the lens of galactose-fed rats at the dose of 49 (mg/kg/day); assay type: functional, Lens of camera-type eye
Rattus norvegicus [38] = assay: Tested for in vivo inhibition of galactitol accumulation in the lens of galactose-fed rats at the dose of 10.5 (mg/kg/day); NS=Not significant; assay type: functional, organism-based; settings: Lens of camera-type eye
Rattus norvegicus [39] = assay: Tested for in vivo inhibition of galactitol accumulation in the sciatic nerve of galactose-fed rats at the dose of 49 (mg/kg/day); assay type: functional; outline: as §2
Rattus norvegicus [40] = assay: Tested for in vivo inhibition of galactitol accumulation in the lens of galactose-fed rats at the dose of 48 (mg/kg/day); assay type: functional, Lens of camera-type eye
Rattus norvegicus [41] = assay: Tested for in vivo inhibition of galactitol accumulation in the sciatic nerve of galactose-fed rats at the dose of 48 (mg/kg/day); assay type: functional; outline: as §2
Rattus norvegicus [42] = assay: Tested for in vivo inhibition of galactitol accumulation in the lens of galactose-fed rats at the dose of 4.7 (mg/kg/day); NS=Not significant; assay type: functional, organism-based; settings: Lens of camera-type eye
Rattus norvegicus [43] = assay: Tested for in vivo inhibition of galactitol accumulation in the sciatic nerve of galactose-fed rats at the dose of 4.7 (mg/kg/day); assay type: functional; outline: as §1
Rattus norvegicus [44] = assay: Tested for in vivo inhibition of galactitol accumulation in the lens of galactose-fed rats at the dose of 25.9 (mg/kg/day); NS=Not significant; assay type: functional, organism-based; settings: Lens of camera-type eye
Rattus norvegicus [45] = assay: Tested for in vivo inhibition of galactitol accumulation in the sciatic nerve galactose-fed rats at the dose of 25.9 (mg/kg/day); assay type: functional; outline: as §1

COC(=O)NC(=O)CC1C(=O)N(C)C(=O)c2ccc(Br)cc21 (stereo not given)
Inhibition (Rattus norvegicus [1]): 68% | inhibition [2]: 82% | inhibition (Rattus norvegicus [3]): inactive

COC(=O)NC(=O)CC1C(=O)N(Cc2nc3cc(C(F)(F)F)ccc3s2)C(=O)c2ccc(F)cc21 (stereo not given)
Inhibition (Rattus norvegicus [4]): 59% | inhibition (Rattus norvegicus [5]): inactive | inhibition [2]: 83% | inhibition (Rattus norvegicus [6]): inactive | Inhibition (Rattus norvegicus [7]): 39%

CC(C)=NN1C(=O)CC2(C(=O)N(Cc3ccc(Br)cc3F)C(=O)c3ccc(F)cc32)C1=O (stereo not given)
Inhibition (Rattus norvegicus [8]): 47% | inhibition [2]: inactive | inhibition (Rattus norvegicus [9]): inactive | Inhibition (Rattus norvegicus [10]): 58% | Inhibition (Rattus norvegicus [11]): 84%

COC(=O)NC(=O)CC1C(=O)N(Cc2nc3cc(C(F)(F)F)ccc3s2)C(=O)c2ccccc21 (stereo not given)
inhibition [2]: 95% | Inhibition (Rattus norvegicus [12]): 61% | Inhibition (Rattus norvegicus [13]): 73% | NS (Rattus norvegicus [14]): inactive | inhibition (Rattus norvegicus [15]): inactive

CC(C)=NN1C(=O)CC2(C(=O)N(Cc3ccc(Br)cc3F)C(=O)c3ccccc32)C1=O (stereo not given)
Inhibition (Rattus norvegicus [16]): 82% | inhibition [2]: inactive | Inhibition (Rattus norvegicus [17]): 30% | inhibition (Rattus norvegicus [18]): inactive

COC(=O)NC(=O)CC1C(=O)N(C)C(=O)c2ccccc21 (stereo not given)
inhibition [2]: 61% | Inhibition (Rattus norvegicus [19]): 59% | inhibition (Rattus norvegicus [20]): inactive | Inhibition (Rattus norvegicus [21]): 37% | Inhibition (Rattus norvegicus [22]): 21%

CN1C(=O)CC2(C1=O)C(=O)N(Cc1ccc(Cl)cc1)C(=O)c1ccccc12 (stereo not given)
inhibition [2]: inactive | Inhibition (Rattus norvegicus [23]): 35%

CC(=O)NN1C(=O)CC2(C(=O)N(Cc3ccc(Br)cc3F)C(=O)c3ccccc32)C1=O (stereo not given)
inhibition [2]: inactive | Inhibition (Rattus norvegicus [24]): 73% | Inhibition (Rattus norvegicus [25]): 25%

CCOC(=O)NC(=O)CC1C(=O)N(C)C(=O)c2ccc(Cl)cc21 (stereo not given)
inhibition [2]: inactive | inhibition (Rattus norvegicus [26]): inactive | Inhibition (Rattus norvegicus [27]): 21%

CCC(CC)=NN1C(=O)CC2(C(=O)N(Cc3ccc(Br)cc3F)C(=O)c3ccccc32)C1=O (stereo not given)
Inhibition (Rattus norvegicus [28]): 98% | inhibition [2]: inactive | Inhibition (Rattus norvegicus [29]): 71%

CCN1C(=O)CC2(C1=O)C(=O)N(Cc1ccc(Br)cc1F)C(=O)c1ccccc12 (stereo not given)
Inhibition (Rattus norvegicus [30]): 65% | inhibition [2]: inactive | Inhibition (Rattus norvegicus [31]): 37%

CN1C(=O)CC2(C1=O)C(=O)N(Cc1ccc(Br)cc1F)C(=O)c1ccc(F)cc12 (stereo not given)
Inhibition (Rattus norvegicus [32]): 28% | inhibition [2]: inactive

NN1C(=O)CC2(C1=O)C(=O)N(Cc1ccc(Br)cc1F)C(=O)c1ccccc12 (stereo not given)
Inhibition (Rattus norvegicus [33]): 72% | inhibition [2]: inactive | Inhibition (Rattus norvegicus [34]): 82%

COC(=O)NC(=O)CC1C(=O)N(C)C(=O)c2ccc(F)cc21 (stereo not given)
inhibition [2]: 71% | inhibition (Rattus norvegicus [35]): inactive | Inhibition (Rattus norvegicus [36]): 58%

CN1C(=O)c2ccc(Cl)cc2C2(CC(=O)N2)C1=O (stereo not given)
Inhibition (Rattus norvegicus [37]): 66% | inhibition (Rattus norvegicus [38]): inactive | Inhibition (Rattus norvegicus [39]): 87%

O=C1c2ccccc2C2(CC(=O)N(N=C3CCCC3)C2=O)C(=O)N1Cc1ccc(Br)cc1F (stereo not given)
inhibition [2]: inactive | Inhibition (Rattus norvegicus [40]): 76% | Inhibition (Rattus norvegicus [41]): 82% | inhibition (Rattus norvegicus [42]): inactive | Inhibition (Rattus norvegicus [43]): 86%

COC(=O)NC(=O)CC1C(=O)N(Cc2ccc(Br)cc2F)C(=O)c2ccc(F)cc21 (stereo not given)
inhibition (Rattus norvegicus [44]): inactive | inhibition [2]: 55% | Inhibition (Rattus norvegicus [45]): 78%
